Reference: ChEMBL document CHEMBL1154783, “Study of 1,4-dihydropyridine structural scaffold: discovery of novel sirtuin activators and inhibitors” (2009)
Activity calls are given as the source filed them. The rule behind the calls is not given here.

What was measured:
[1] = Inhibition of human MSC senescence assessed as appearance of senescence-associated beta-galactosidase positive cells at 50 uM after 48 hrs by optic microscopy relative to control; type: functional; set-up: scale not given: the % may be the effect or the level left
Method in brief: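 Primary human MSC cultured 30 days (ninth passage), 3 × 10^5 cells/well, treated at 50 μM for 48 h. Cells fixed in 2% formaldehyde/0.2% glutaraldehyde, then stained overnight at 37 °C in pH 6 citrate/phosphate buffer with ferro/ferricyanide and 1 mg/mL X-Gal. Blue cells counted as % of total, with the control set as 100%.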

[2] = test system: C2C12; assay: Increase in mitochondrial function in mouse C2C12 cells assessed as enhancement of mitochondrial density at 50 uM after 16 hrs by green FM dye straining-based fluorescence assay; type: functional, cell-based
Method in brief: (§1)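 C2C12 myoblasts (3000 cells/well) treated for 16 h (overnight), with DMSO as control. Cells then stained with MitoTracker Green FM (200 nM) and fluorescence intensity read after subtracting background from unstained wells.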

[3] = biological target: T1, NAD-dependent protein deacetylase sirtuin-1 (Homo sapiens) (UniProt Q96EB6); assay: Inhibition of human SIRT1 expressed in Escherichia coli at 50 uM after 1 hr by fluorescent biochemical assay
T1 sequence (whole entry): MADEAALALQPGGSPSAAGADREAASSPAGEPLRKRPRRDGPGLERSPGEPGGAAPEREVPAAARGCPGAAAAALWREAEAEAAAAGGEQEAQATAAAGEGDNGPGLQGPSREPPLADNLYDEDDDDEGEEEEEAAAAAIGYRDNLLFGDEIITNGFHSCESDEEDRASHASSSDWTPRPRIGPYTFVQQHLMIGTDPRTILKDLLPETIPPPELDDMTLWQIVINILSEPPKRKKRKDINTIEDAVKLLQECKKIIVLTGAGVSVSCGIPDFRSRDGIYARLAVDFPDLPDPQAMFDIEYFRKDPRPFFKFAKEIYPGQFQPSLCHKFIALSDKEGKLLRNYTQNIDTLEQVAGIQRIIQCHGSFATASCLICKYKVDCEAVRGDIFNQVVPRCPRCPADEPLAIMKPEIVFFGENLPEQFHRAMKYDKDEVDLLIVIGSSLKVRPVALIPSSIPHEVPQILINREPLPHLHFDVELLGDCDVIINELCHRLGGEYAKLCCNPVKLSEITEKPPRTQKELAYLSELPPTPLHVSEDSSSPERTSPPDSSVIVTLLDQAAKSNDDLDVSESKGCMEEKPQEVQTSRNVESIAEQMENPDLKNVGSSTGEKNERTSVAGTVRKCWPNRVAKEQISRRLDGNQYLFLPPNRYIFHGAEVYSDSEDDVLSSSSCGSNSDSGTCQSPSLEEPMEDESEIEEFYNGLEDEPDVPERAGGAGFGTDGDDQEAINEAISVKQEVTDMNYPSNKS
Method in brief: (§2)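 Fluor de Lys two-step assay with human SIRT1 (full length, 747 aa), SIRT2 (389 aa) or SIRT3 catalytic fragment ([…]), all expressed in E. coli. Enzyme was set at 1 U/well for SIRT1 and 5 U/well for SIRT2/SIRT3. Developer was then added for 15 min at 37 °C. Read at ex 355/em 460 nm, triplicates, background-subtracted, with autofluorescence controls for activators.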

[4] = biological target: T1, NAD-dependent protein deacetylase sirtuin-1 (Homo sapiens); assay: Activation of human SIRT1 expressed in Escherichia coli after 1 hr by fluorescent biochemical assay; method in brief: as §2
[5] = biological target: T2, NAD-dependent protein deacetylase sirtuin-2 (Homo sapiens) (UniProt Q8IXJ6); assay: Inhibition of human SIRT2 expressed in Escherichia coli at 50 uM after 1 hr by fluorescent biochemical assay; method in brief: as §2
T2 sequence (whole entry): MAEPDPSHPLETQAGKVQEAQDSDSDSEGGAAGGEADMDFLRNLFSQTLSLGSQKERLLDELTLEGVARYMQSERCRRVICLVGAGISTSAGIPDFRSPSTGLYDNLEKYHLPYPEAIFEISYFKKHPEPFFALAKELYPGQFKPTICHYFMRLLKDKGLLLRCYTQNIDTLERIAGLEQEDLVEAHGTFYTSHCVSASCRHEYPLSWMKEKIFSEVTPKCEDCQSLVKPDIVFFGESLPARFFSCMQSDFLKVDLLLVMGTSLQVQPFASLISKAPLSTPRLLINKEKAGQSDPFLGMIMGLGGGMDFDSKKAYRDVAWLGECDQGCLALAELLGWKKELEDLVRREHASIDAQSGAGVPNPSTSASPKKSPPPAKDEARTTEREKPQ

[6] = test system: MCF7; assay: Induction of apoptosis in human MCF7 cells assessed as caspase 3/7 activity at 50 uM after 30 hrs by FACS analysis; type: functional, cell-based
[7] = biological target: T3, NAD-dependent protein deacetylase sirtuin-3, mitochondrial (Homo sapiens) (UniProt Q9NTG7); assay: Inhibition of human SIRT3 expressed in Escherichia coli at 50 uM after 1 hr by fluorescent biochemical assay; method in brief: as §2
T3 sequence (whole entry): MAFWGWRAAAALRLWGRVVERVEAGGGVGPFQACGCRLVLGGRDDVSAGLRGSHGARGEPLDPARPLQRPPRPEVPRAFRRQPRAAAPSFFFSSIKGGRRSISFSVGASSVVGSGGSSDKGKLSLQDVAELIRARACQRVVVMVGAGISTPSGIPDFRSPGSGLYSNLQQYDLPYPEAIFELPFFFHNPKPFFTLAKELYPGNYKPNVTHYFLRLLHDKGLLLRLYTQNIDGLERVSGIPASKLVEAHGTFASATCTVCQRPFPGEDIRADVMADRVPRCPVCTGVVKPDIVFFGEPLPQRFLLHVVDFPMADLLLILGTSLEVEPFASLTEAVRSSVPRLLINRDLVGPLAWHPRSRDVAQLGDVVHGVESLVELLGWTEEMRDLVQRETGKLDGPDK

[8] = biological target: T3, NAD-dependent protein deacetylase sirtuin-3, mitochondrial (Homo sapiens); assay: Activation of human SIRT3 expressed in Escherichia coli after 1 hr by fluorescent biochemical assay; method in brief: as §2
[9] = test system: U-937; assay: Cell cycle arrest in human U937 cells assessed as accumulation at G1/S phase at 50 uM after 30 hrs by FACS analysis; type: functional, cell-based
Method in brief: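 U937 cells given 50 μM for 30 h. 2.5 × 10^5 cells lysed in hypotonic buffer (0.1% Triton X-100, 0.1% sodium citrate, 50 μg/mL PI, RNase A) for 30 min in the dark, then DNA content measured by flow cytometry. Done in triplicate.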

[10] = test system: MCF7; assay: Cell cycle arrest in human MCF7 cells assessed as accumulation at G1/S phase at 50 uM after 30 hrs by FACS analysis; type: functional, cell-based
[11] = test system: U937 (Homo sapiens); assay: Induction of granulocyte differentiation in human U937 cells assessed as increase in phycoerythrine-conjugated CD11c expression at 50 uM after 30 hrs by propidium iodide staining-based FACS analysis
[12] = biological target: T2, NAD-dependent protein deacetylase sirtuin-2 (Homo sapiens); assay: Activation of human SIRT2 expressed in Escherichia coli at 1 to 50 uM after 1 hr by fluorescent biochemical assay; method in brief: as §2
[13] = biological target: T2, NAD-dependent protein deacetylase sirtuin-2 (Homo sapiens); assay: Activation of human SIRT2 expressed in Escherichia coli after 1 hr by fluorescent biochemical assay; method in brief: as §2
[14] = test system: C2C12; assay: Stimulation of transcriptional activity of mTFA promoter in mouse C2C12 cells after 16 hrs by luciferase reporter gene assay; type: functional, cell-based
Method in brief: (§3)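 C2C12 myoblasts in DMEM with 10% heat-inactivated FCS were reverse-transfected (Lipofectamine) with a luciferase reporter carrying either the wild-type mTFA promoter or a mutant lacking the NRF1 site. Cells plated at 3000/well and treated for 16 h (overnight). Luciferase activity compared with DMSO-treated cells by Student's t-test.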

[15] = biological target: T4, Peroxisome proliferator-activated receptor gamma coactivator 1-alpha (Homo sapiens) (UniProt Q9UBK2); assay: Stimulation of PGC1-alpha-mediated transcriptional activity of mTFA promoter in mouse C2C12 cells expressing NRF1 site after 16 hrs by luciferase reporter gene assay; type: cell-based; method in brief: as §3
T4 sequence (whole entry): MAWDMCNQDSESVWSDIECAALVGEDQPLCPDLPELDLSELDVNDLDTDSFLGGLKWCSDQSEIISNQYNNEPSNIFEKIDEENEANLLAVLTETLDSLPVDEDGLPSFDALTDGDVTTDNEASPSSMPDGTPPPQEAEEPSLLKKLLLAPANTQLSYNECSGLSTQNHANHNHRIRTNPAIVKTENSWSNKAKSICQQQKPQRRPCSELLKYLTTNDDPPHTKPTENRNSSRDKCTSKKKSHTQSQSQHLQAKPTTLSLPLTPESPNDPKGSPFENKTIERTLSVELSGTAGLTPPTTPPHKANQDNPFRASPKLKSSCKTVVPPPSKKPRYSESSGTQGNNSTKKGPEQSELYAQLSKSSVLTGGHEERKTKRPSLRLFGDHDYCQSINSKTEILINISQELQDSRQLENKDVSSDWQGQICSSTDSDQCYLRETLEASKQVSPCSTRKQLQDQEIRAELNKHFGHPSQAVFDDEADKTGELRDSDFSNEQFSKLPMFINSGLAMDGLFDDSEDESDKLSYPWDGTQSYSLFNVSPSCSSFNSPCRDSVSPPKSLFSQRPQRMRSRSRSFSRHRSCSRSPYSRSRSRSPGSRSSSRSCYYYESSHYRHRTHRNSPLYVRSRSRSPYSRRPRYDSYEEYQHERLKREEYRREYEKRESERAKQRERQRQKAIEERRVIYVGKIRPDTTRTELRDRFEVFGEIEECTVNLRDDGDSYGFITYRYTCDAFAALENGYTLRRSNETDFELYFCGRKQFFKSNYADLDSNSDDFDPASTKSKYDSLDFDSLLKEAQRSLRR

[16] = test system: C2C12; assay: Increase in mitochondrial function in mouse C2C12 cells assessed as enhancement of mitochondrial density at 10 to 50 uM after 16 hrs by green FM dye straining-based fluorescence assay; type: functional, cell-based; method in brief: as §1
[17] = test system: U-937; assay: Induction of apoptosis in human U937 cells assessed as caspase 3/7 activity at 50 uM after 30 hrs by FACS analysis; type: functional
Method in brief: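 U937 cells given 50 μM for 30 h. Apoptosis measured as caspase 3-7 activity by FACS.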

[18] = test system: U-937; assay: Induction of granulocyte differentiation in human U937 cells assessed as increase in phycoerythrine-conjugated CD11c expression at 50 uM after 30 hrs by propidium iodide staining-based FACS analysis; type: functional
Method in brief: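 U937 cells given 50 μM for 30 h, then stained with CD11c-PE (or PE-mouse IgG1 control) for 30 min at 4 °C in the dark. Cells were resuspended in PBS with PI (0.25 μg/mL) and analyzed by FACS, with PI-positive cells excluded. Readout: CD11c+/PI− cells.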

[19] = test system: MCF7; assay: Induction of granulocyte differentiation in human MCF7 cells assessed as increase in phycoerythrine-conjugated CD11c expression at 50 uM after 30 hrs by propidium iodide staining-based FACS analysis; type: functional, cell-based

SMILES	Activity [1]	inhibition [3]	Activity [4]	inhibition [5]	Activity [6]	Activity [7]	EC150 [8]	Activity [9]	Activity [10]	Activity [11]	Activity [17]	other results
Oc1ccc(/C=C/c2cc(O)cc(O)c2)cc1 [RESVERATROL]	50%											Activity [2]: Active
O=C(O)C1=CN(c2ccccc2)C=C(C(=O)O)C1c1ccccc1		86.6%										
NC(=O)C1=CN(Cc2ccccc2)C=C(C(N)=O)C1c1ccccc1	65%	inactive	Dose-dependent effect	inactive	inactive	inactive	> 50 µM	Active	inactive	inactive		Activity [12]: inactive
O=C(O)C1=CN(Cc2ccccc2)C=C(C(=O)O)C1c1ccccc1	70%	inactive	Dose-dependent effect	inactive	inactive	inactive	50 µM	Active	inactive	inactive		EC150 [4]: 1 µM; EC150 [13]: 15 µM
CCOC(=O)C1=CN(Cc2ccccc2)C=C(C(=O)OCC)C1c1ccccc1		inactive	Dose-dependent effect	inactive	inactive	inactive	50 µM	Active	inactive	inactive		EC150 [4]: 1 µM; Activity [14]: inactive; EC150 [13]: 25 µM; Activity [15]: Dose-dependent effect; Activity [16]: Active
CCOC(=O)C1=CN(CCc2ccccc2)C=C(C(=O)OCC)C1c1ccccc1		76.6%		49.6%	inactive				inactive		3%	Activity [18]: 12.3%; Activity [19]: inactive
NC(=O)C1=CN(c2ccccc2)C=C(C(N)=O)C1c1ccccc1		89.1%										
CCOC(=O)C1=CN(c2ccccc2)C=C(C(=O)OCC)C1c1ccccc1		63.6%		51.3%	inactive				inactive	inactive	3%	
CCOC(=O)C1=CN(C2CC2)C=C(C(=O)OCC)C1c1ccccc1				53.7%	inactive				inactive	inactive	3%	
